Laboratory results as given in ChEMBL document CHEMBL3608303, “Discovery of novel potent and selective ligands for 5-HT2A receptor with quinazoline scaffold” (Bioorg Med Chem Lett, 2015).

Tests used:
[1] = molecular target: T1, 5-hydroxytryptamine receptor 1A (Homo sapiens) (UniProt P08908); experiment: (§1) Displacement of [3H]-8-OH-DPAT from 5-HT1A receptor (unknown origin) expressed in HEK293 cell membranes incubated for 15 mins by liquid scintillation spectrometry; design: concentration or dose not given beside the values
T1 sequence (whole entry): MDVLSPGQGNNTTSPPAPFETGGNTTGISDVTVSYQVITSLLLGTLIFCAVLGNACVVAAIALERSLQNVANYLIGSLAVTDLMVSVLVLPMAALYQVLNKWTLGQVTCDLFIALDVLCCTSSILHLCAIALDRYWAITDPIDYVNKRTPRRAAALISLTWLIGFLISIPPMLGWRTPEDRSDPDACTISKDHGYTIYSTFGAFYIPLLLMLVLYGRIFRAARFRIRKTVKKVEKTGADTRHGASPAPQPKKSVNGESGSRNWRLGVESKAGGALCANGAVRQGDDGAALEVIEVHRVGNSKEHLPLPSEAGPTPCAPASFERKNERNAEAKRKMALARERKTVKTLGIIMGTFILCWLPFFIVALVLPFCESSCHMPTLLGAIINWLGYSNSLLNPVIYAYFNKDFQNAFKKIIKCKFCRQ

[2] = molecular target: T2, 5-hydroxytryptamine receptor 2A (Homo sapiens, UniProt P28223); experiment: Displacement of [3H]ketanserin hydrochloride from 5-HT2A receptor (unknown origin) expressed in HEK293 cell membranes incubated for 15 mins by liquid scintillation spectrometry
T2 sequence (P28223 whole entry): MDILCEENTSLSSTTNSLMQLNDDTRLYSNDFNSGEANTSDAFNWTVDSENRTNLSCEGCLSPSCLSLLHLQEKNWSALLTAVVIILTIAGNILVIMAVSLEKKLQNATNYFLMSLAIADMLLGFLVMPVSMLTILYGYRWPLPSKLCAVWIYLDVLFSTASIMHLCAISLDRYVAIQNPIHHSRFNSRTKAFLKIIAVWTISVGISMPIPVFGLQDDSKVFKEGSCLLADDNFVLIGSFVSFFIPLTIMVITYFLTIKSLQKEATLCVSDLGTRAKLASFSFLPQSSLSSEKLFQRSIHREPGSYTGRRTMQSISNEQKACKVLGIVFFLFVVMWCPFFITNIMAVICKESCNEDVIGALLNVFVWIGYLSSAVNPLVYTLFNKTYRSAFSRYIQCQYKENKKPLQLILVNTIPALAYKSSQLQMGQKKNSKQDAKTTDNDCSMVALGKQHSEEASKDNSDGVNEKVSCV

D(3) dopamine receptor = D(3) dopamine receptor (Homo sapiens, UniProt P35462); experiment: Displacement of [3H]-spiperone from dopamine D3 receptor (unknown origin) expressed in HEK293 cell membranes incubated for 15 mins by liquid scintillation spectrometry; design: concentration or dose not given beside the values
D(3) dopamine receptor, sequence (P35462 whole entry): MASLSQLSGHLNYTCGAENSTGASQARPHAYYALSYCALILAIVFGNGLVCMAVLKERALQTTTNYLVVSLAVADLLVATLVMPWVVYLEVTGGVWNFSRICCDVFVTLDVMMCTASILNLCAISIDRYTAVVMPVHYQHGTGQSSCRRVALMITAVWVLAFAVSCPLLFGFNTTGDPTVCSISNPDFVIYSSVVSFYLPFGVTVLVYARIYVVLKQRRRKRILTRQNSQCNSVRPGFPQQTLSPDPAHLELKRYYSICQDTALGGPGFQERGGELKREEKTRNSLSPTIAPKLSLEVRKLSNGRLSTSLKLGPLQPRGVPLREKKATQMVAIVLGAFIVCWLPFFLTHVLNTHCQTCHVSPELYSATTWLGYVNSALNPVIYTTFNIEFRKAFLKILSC

[3] = molecular target: T2, 5-hydroxytryptamine receptor 2A; experiment: Displacement of [3H]ketanserin hydrochloride from 5-HT2A receptor (unknown origin) expressed in HEK293 cell membranes incubated for 15 mins by liquid scintillation spectrometry relative to control; design: concentration or dose not given beside the values
How it was run: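 [3H]-Ketanserin displacement at 5-HT2A, first run as percent displacement of radioligand by a 10 μM test concentration.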

D(2) dopamine receptor = D(2) dopamine receptor (Homo sapiens, UniProt P14416); experiment: Displacement of [3H]-spiperone from dopamine D2 receptor (unknown origin) expressed in HEK293 cell membranes incubated for 15 mins by liquid scintillation spectrometry
D(2) dopamine receptor, sequence (P14416 whole entry): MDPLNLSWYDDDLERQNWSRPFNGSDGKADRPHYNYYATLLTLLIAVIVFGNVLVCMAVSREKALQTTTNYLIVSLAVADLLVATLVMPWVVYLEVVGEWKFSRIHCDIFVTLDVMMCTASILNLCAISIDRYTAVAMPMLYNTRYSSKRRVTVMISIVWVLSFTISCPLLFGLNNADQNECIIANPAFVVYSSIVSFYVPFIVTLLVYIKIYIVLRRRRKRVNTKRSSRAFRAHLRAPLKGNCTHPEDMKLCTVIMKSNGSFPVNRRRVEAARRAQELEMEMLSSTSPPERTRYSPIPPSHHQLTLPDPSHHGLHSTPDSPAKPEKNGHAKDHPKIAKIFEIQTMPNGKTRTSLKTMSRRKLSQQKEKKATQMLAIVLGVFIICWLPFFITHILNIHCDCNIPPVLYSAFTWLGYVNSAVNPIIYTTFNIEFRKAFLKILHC

D(1A) dopamine receptor [4] = molecular target: T3, D(1A) dopamine receptor (Homo sapiens, UniProt P21728); experiment: Displacement of [3H]-SCH-23390 from dopamine D1 receptor (unknown origin) expressed in HEK293 cell membranes incubated for 15 mins by liquid scintillation spectrometry
T3 sequence (P21728 whole entry): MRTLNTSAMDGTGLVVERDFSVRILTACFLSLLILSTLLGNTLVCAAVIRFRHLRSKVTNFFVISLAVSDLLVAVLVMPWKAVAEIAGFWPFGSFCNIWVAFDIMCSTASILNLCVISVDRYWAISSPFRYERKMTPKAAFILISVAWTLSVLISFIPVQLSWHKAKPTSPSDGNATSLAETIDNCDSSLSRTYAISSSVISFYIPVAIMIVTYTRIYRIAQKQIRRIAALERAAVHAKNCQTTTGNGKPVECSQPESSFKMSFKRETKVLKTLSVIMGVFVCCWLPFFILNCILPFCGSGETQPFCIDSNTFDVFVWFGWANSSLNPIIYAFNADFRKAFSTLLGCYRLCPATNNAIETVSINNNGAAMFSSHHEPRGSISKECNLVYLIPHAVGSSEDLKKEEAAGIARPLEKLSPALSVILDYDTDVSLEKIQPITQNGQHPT

[5] = molecular target: T4, 5-hydroxytryptamine receptor 1A (Homo sapiens, UniProt P08908); experiment: as §1
T4 sequence (P08908 whole entry): T1 sequence (whole entry)

D(1A) dopamine receptor [6] = molecular target: T3, D(1A) dopamine receptor; conditions: hek293
[7] = molecular target: T2, 5-hydroxytryptamine receptor 2A; experiment: Agonist activity at 5-HT2A receptor (unknown origin) expressed in HEK293 cell membranes assessed as induction of [35S]-GTPgammaS binding incubated for 30 mins by liquid scintillation counting method; assay type: functional
[8] = molecular target: T2, 5-hydroxytryptamine receptor 2A; assay type: functional, cell-based, HEK293

SMILES	inhibition [1]	Ki [2]	inhibition (D(3) dopamine receptor)	inhibition [3]	inhibition (D(2) dopamine receptor)	inhibition (D(1A) dopamine receptor [4])	Ki [5]	Ki (D(3) dopamine receptor; read-out: Ki)	Ki (D(1A) dopamine receptor [6])	Ki (D(2) dopamine receptor)	EC50 [7]	IC50 [8]	Ki (D(3) dopamine receptor; hek293)
CC(C)c1ccc(Nc2nc(N3CCNCC3)nc3ccccc23)cc1	84.3%	0.0421 µM	22.5%	> 90%	14%	94.8%	–	–	–	–	–	–	–
OCCN1CCN(c2nc(NCc3ccccc3)c3ccccc3n2)CC1	–	0.52 µM	–	> 90%	–	–	Not Active	1.44 µM	Not Active	Not Active	–	–	–
OCCN1CCN(c2nc(Nc3ccc(Cl)cc3)c3ccccc3n2)CC1	53.8%	0.109 µM	75.6%	–	53%	80.5%	–	–	–	–	Not Active	7.43 µM	–
CC(C)(C)[C@@]1(O)CCN2C[C@@H]3c4ccccc4CCc4cccc(c43)[C@H]2C1	–	–	–	> 90%	–	–	–	–	–	–	–	–	–
OCCN1CCN(c2nc(Nc3ccccc3F)c3ccccc3n2)CC1	–	0.0658 µM	10.1%	> 90%	–	–	Not Active	–	Not Active	Not Active	Not Active	1.37 µM	–
OCCN1CCN(c2nc(Nc3cccc(O)c3)c3ccccc3n2)CC1	–	0.0834 µM	11.7%	> 90%	–	–	Not Active	–	Not Active	Not Active	Not Active	9.12 µM	–
Fc1ccc(Nc2nc(N3CCOCC3)nc3ccccc23)cc1	–	0.235 µM	-0.57%	> 90%	–	–	Not Active	–	Not Active	Not Active	–	–	–
OCCN1CCN(c2nc(Nc3ccc(F)cc3)c3ccccc3n2)CC1	–	0.12 µM	49.3%	–	–	–	Not Active	–	Not Active	Not Active	Not Active	21.3 µM	–
OCCN1CCN(c2nc(Nc3ccc(Br)cc3)c3ccccc3n2)CC1	–	0.092 µM	–	–	–	–	Not Active	0.571 µM	Not Active	Not Active	Not Active	27.7 µM	–
CC(C)c1ccc(Nc2nc(Nc3ccc(C(C)C)cc3)c3ccccc3n2)cc1	–	–	–	5.91%	–	–	Not Active	–	Not Active	Not Active	–	–	Not Active
COc1ccccc1Nc1nc(N2CCNCC2)nc2ccccc12	–	0.0458 µM	–	> 90%	–	–	Not Active	–	Not Active	Not Active	Not Active	–	–
Fc1ccccc1Nc1nc(N2CCNCC2)nc2ccccc12	–	0.07 µM	22.5%	> 90%	–	–	Not Active	–	Not Active	Not Active	Not Active	–	–
CC(C)c1ccc(Nc2nc(N3CCN(CCO)CC3)nc3ccccc23)cc1	42.3%	0.149 µM	–	> 90%	–	–	–	1.14 µM	Not Active	Not Active	–	–	–
Clc1ccc(Nc2nc(N3CCOCC3)nc3ccccc23)cc1	16.7%	–	–	45.3%	–	-9.36%	–	–	–	–	–	–	–
COc1ccc(Nc2nc(N3CCN(CCO)CC3)nc3ccccc23)cc1	–	1.36 µM	–	> 90%	–	–	–	–	–	–	–	–	–
COc1ccc(Nc2nc(N3CCN(CCO)CC3)nc3ccccc23)c(OC)c1	–	0.594 µM	–	> 90%	–	–	Not Active	–	Not Active	Not Active	–	–	Not Active
Ic1ccc(Nc2nc(N3CCNCC3)nc3ccccc23)cc1	56.6%	0.496 µM	–	> 90%	–	–	–	–	Not Active	Not Active	–	–	Not Active
Fc1ccccc1Nc1nc(N2CCOCC2)nc2ccccc12	–	0.184 µM	–	> 90%	–	–	Not Active	–	Not Active	Not Active	–	–	–
Cc1ccc(Nc2nc(N3CCN(CCO)CC3)nc3ccccc23)c(C)c1	81.2%	0.268 µM	39%	> 90%	–	–	–	–	Not Active	Not Active	–	–	–
OCCN1CCN(c2nc(Nc3ccc(I)cc3)c3ccccc3n2)CC1	–	0.383 µM	–	> 90%	–	–	–	–	–	–	–	–	–
Clc1ccc(Nc2nc(N3CCNCC3)nc3ccccc23)cc1	88.6%	0.014 µM	78.8%	–	71.4%	83.9%	–	–	–	–	Not Active	1.66 µM	–
CC(C)c1ccc(Nc2nc(N(C)C)nc3ccccc23)cc1	–	–	–	75.1%	–	–	Not Active	–	Not Active	Not Active	–	–	Not Active
COc1ccccc1Nc1nc(N2CCN(CCO)CC2)nc2ccccc12	52%	0.146 µM	0.9%	> 90%	–	–	–	–	Not Active	Not Active	–	–	–
